The nature of test [1]: reducers of endogenous Her2 protein level, primary screen, SKBR3 breast tumor cells, AlphaScreen, ATP viability (AID 461;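 active = Her2 level under about 52% in both replicate screens, with viability over 70% of control, limit read from the data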;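 for Her2 level: lower value means less Her2 protein in the cells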;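 for viability: percent of carrier control wells set as 100% viability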). Particulars: 18-24 h, measured here: SKBR3 viability, ATP luminescence, at 10 µM. (In Alpha technology, singlet oxygen from a donor bead excites a nearby acceptor bead.)
Test [2] has as its target Receptor tyrosine-protein kinase erbB-2 (Homo sapiens) (UniProt P04626). The description is as above. Particulars: 18-24 h, at 10 µM, stronger effect = lower value.
Test [3] is described as follows: SK-BR-3 cell growth inhibitors, pilot screen, 24 h, human (AID 572).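 Note: compound exposure lasted between 18 and 24 h rather than exactly 24 h; 100% = carrier-treated control wells.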 Particulars: SK-BR-3 viability, CellTiter-Glo luminescence, at 10 µM, stronger effect = lower value. In general terms: ATP-based viability assays read luminescence as a measure of living cells.
Test [4] is described as follows: HUVEC growth inhibition – cell-based, human, primary screen (AID 575;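 active = viability at or below 30% in both replicate assays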;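 note: 100% = median of untreated cell wells with 0.1% DMSO on each plate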). Conditions: HUVEC proliferation, CellTiter-Glo luminescence, 72 h; at 10 µM; stronger effect = lower value. In outline:
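Assay system: primary human umbilical vein endothelial cells / Buffer or medium: endothelial basal medium with 2% FBS plus growth supplements / Compound dosing: one dose, 10 µM final, 0.1% DMSO / Timing: 72 h treatment at 37 °C / Signal: CTG luminescence / Benchmarks: 32 DMSO-only cell-control wells (high), 32 MePR drug-control wells (low) per plate / Plate: collagen-coated 384-well format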

Test [5] is described as follows: growth inhibitors of H69AR lung tumor, primary screen, human, duplicate replicates (AID 580;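 active = viability at or under a set limit in both replicates, limit being median viability minus 3 SD, cut at about 48% in these data, passing the limit was not always enough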;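 note: 100% = mean luminescence of untreated wells and 0% = no signal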). Particulars: H69AR lung tumor cells viability, ATP luminescence, 72 h; at 10 µM; stronger effect = lower value.
A short description of test [6]: reversal of MRP1-mediated doxorubicin resistance, pilot screen, H69AR cells, doxorubicin co-treatment (AID 601;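 active = viability loss from added drug above about 55%, and viability with drug at most 40%, in both replicates, limit read from the data, passing the limit was not always enough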). Conditions: CellTiter-Glo, 72 h, at 10 µM; for differential viability (reversal): stronger effect = higher value.
Test [7] is described as follows: 384-well plate pilot, post-Golgi transport modulator project, inhibition of yeast transport mutant growth (AID 636; in the data active = inhibition above about 31%). Conditions: absorbance 615 nm, about 18 h, stronger effect = higher value.
The nature of test [8]: growth suppression of yeast trafficking mutant, preliminary HTS, modulators of trafficking downstream of Golgi apparatus project, 1536-format plate, OD 615 nm (AID 637; in the data active = inhibition above about 30%). Conditions: yeast transport mutant growth, absorbance 615 nm, 18 h; stronger effect = higher value.
[9] abbreviates: H69AR cells + 2 uM doxorubicin, measured here: viability with 2 uM doxorubicin, stronger effect = lower value.
Where [10] appears, read: H69AR cells, compound alone cytotoxicity.

The source made the active and inactive calls.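 Rule for the calls, unless noted: active = viability at or below 10% of carrier control in both of two separate runs; inconclusive = viability at or below 10% in only one of the two runs; inactive = the rest.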

Sequence of Receptor tyrosine-protein kinase erbB-2 (Homo sapiens) (P04626 whole entry, looked up): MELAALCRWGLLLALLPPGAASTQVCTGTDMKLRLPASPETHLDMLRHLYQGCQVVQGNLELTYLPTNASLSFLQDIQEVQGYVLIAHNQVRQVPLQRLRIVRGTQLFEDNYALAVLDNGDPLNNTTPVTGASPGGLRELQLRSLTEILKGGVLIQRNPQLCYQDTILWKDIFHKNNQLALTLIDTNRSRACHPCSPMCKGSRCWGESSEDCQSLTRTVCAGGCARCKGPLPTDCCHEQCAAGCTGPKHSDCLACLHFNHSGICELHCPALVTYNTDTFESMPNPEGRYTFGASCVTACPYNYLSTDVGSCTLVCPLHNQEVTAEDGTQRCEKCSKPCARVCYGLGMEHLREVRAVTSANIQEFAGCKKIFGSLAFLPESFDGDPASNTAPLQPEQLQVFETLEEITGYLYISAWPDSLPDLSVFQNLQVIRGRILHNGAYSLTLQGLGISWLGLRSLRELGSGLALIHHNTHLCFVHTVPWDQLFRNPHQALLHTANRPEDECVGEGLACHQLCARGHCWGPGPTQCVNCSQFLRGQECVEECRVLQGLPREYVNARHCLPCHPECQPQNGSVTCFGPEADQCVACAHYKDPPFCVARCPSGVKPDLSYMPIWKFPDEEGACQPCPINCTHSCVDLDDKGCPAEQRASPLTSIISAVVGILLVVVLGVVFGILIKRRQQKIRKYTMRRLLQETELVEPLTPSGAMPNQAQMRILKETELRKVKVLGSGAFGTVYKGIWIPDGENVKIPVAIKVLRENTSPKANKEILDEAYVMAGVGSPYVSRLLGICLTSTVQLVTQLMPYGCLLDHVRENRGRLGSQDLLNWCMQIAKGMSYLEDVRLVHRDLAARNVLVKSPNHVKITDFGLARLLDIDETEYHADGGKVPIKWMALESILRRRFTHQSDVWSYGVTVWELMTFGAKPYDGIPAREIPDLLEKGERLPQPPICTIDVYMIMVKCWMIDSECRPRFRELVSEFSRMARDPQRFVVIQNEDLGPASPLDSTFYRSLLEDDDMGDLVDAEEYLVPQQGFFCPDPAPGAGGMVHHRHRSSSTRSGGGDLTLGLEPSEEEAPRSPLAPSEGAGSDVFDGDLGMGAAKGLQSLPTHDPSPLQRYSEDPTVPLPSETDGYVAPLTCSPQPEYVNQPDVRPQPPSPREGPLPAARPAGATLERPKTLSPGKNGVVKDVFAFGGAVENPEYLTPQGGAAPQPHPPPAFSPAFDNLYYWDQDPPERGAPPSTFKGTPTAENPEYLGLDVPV

For `CCOc1ccccc1NC(=O)N1CCCC1C(=O)Nc1nnc(CC)s1` (stereo not given), the viability in test [1] was 94%; in test [3] it was 94% (inactive); in test [4], 89.7% (inactive); in test [5], 109% (inactive); in test [6] (setting [9]), 88.8%; in test [6] (setting [10]), 109%. Further, the Her2 level in test [2] was 88% (inactive). The differential viability (reversal) in test [6] (H69AR cells + 2 uM doxorubicin) is 20% (inactive). For the same molecule, the inhibition in test [7] was -5.95% (inactive); in test [8] it was -0.83% (inactive).

Regarding `COc1ccc(-c2nnc(SCCC(=O)O)n2-c2ccccc2)cc1`, the viability was 113% in test [1]; 113% (inactive) in test [3]; 96.1% (inactive) in test [4]; 95.2% (inactive) in test [5]; 97.3% in test [6] (setting [9]); 95.2% in test [6] (setting [10]). Also, in test [2], the Her2 level is 96.5% (inactive). Further, the differential viability (reversal) in test [6] (H69AR cells + 2 uM doxorubicin) was -2.17% (inactive). The results for the inhibition in test [7] and in test [8] were -0.53% (inactive) and -0.49% (inactive), respectively.

Take `Cn1cc(CN2CCc3ccccc3C2)c2ccccc21`: the viability in test [1] was 80.5%; in test [3], 80.5% (inactive); in test [4], 90.4% (inactive); in test [5], 75.6% (inactive); in test [6] (setting [9]) it was 84.1%; in test [6] (setting [10]), 75.6%. For the same molecule, the Her2 level in test [2] was 82% (inactive). The differential viability (reversal) in test [6] (H69AR cells + 2 uM doxorubicin) was -8.43% (inactive). Moreover, the inhibition was -5.58% (inactive) in test [7] and 3.93% (inactive) in test [8].

For `CN(C)S(=O)(=O)N1CCN(c2cccc(Cl)c2)CC1`, the viability in test [1] is 112%; in test [3], 112% (inactive); in test [4], 92% (inactive); in test [5] it was 91% (inactive); in test [6] (setting [9]), 106%; in test [6] (setting [10]) it was 91%. For the same molecule, the Her2 level in test [2] is 101% (inactive). The differential viability (reversal) in test [6] (H69AR cells + 2 uM doxorubicin) is -15% (inactive). Besides, the inhibition in test [7] was 0% (inactive); in test [8] it was 27% (inactive).

Consider `CSc1nc(=NC(C)=O)ss1`, for which the viability in test [1] is 122%; in test [3] it was 122% (inactive); in test [4] it was 84.7% (inactive); in test [5], 71.8% (inactive); in test [6] (setting [9]) it was 91.8%; in test [6] (setting [10]) it was 71.8%. Besides, the Her2 level in test [2] was 88.5% (inactive). Further, in test [6] (H69AR cells + 2 uM doxorubicin), the differential viability (reversal) was -20% (inactive). Besides, the inhibition is -6.8% (inactive) in test [7] and -10% (inactive) in test [8].

Regarding `O=C(O)c1cc(Cl)c(Cl)cc1C(=O)N1CCCC1`, the viability in test [1] was 97.5%; in test [3], 97.5% (inactive); in test [4], 87.2% (inactive); in test [5], 98.7% (inactive); in test [6] (setting [9]), 101%; in test [6] (setting [10]), 98.7%. Further, the Her2 level in test [2] was 100% (inactive). Also, in test [6] (H69AR cells + 2 uM doxorubicin), the differential viability (reversal) is -2.26% (inactive). For the same molecule, the values for the inhibition in test [7] and in test [8] were -1.79% (inactive) and -1.17% (inactive), respectively.

As for `CC(NC(=O)Nc1nccs1)(C(F)(F)F)C(F)(F)F`, the viability in test [1] was 102%; in test [3] it was 102% (inactive); in test [4], 103% (inactive); in test [5] it was 99.7% (inactive); in test [6] (setting [9]), 96.2%; in test [6] (setting [10]) it was 99.7%. Also, in test [2], the Her2 level is 83.5% (inactive). The differential viability (reversal) in test [6] (H69AR cells + 2 uM doxorubicin) is 3.42% (inactive). For the same molecule, the inhibition in test [7] was -7.26% (inactive); in test [8] it was -6.51% (inactive).

On to `COC(=O)c1cc(O)c(OCc2ccccc2)c(O)c1`, for which the viability in test [1] was 88%; in test [3] it was 88% (inactive); in test [4] it was 114% (inactive); in test [5] it was 94.3% (inactive); in test [6] (setting [9]), 76.3%; in test [6] (setting [10]), 94.3%. For the same molecule, the Her2 level in test [2] was 98% (inactive). In addition, the differential viability (reversal) in test [6] (H69AR cells + 2 uM doxorubicin) is 18% (inactive). For the same molecule, the inhibition in test [7] was 2.63% (inactive); in test [8], -7.09% (inactive).

As to `COc1ccc(CN2CC(C(=O)NCc3ccccn3)CC2=O)cc1` (stereo not given), the viability was 92.5% in test [1]; 92.5% (inactive) in test [3]; 101% (inactive) in test [4]; 105% (inactive) in test [5]; 95.1% in test [6] (setting [9]); 105% in test [6] (setting [10]). In addition, in test [2], the Her2 level was 104% (inactive). Further, in test [6] (H69AR cells + 2 uM doxorubicin), the differential viability (reversal) is 9.59% (inactive). In addition, the inhibition is -5% (inactive) in test [7] and -4.03% (inactive) in test [8].

Regarding `COc1ccc(C(C(C(=O)c2ccco2)N2CCOCC2)N2CCOCC2)cc1` (stereo not given), the viability in test [1] is 97%; in test [3], 97% (inactive); in test [4], 85.6% (inactive); in test [5], 87.3% (inactive); in test [6] (setting [9]) it was 91.4%; in test [6] (setting [10]), 87.3%. Besides, in test [2], the Her2 level is 95% (inactive). Also, in test [6] (H69AR cells + 2 uM doxorubicin), the differential viability (reversal) was -4.03% (inactive). Also, the results for the inhibition in test [7] and in test [8] were -6.53% (inactive) and -10.6% (inactive), respectively.

Turning to `COc1cc(CC(=O)NCc2ccc3c(c2)OCO3)cc(OC)c1OC`, the viability in test [1] was 99%; in test [3] it was 99% (inactive); in test [4] it was 85.9% (inactive); in test [5], 95.8% (inactive); in test [6] (setting [9]), 86.2%; in test [6] (setting [10]), 95.8%. Further, the Her2 level in test [2] was 78.5% (inactive). Also, in test [6] (H69AR cells + 2 uM doxorubicin), the differential viability (reversal) is 9.63% (inactive). For the same molecule, the inhibition in test [7] was -1.84% (inactive); in test [8] it was 3.45% (inactive).

Regarding `O=C(Cc1cccs1)Nc1nnc(CCc2ccccc2)s1`, the viability is 110% in test [1]; 110% (inactive) in test [3]; 88.7% (inactive) in test [4]; 80.7% (inactive) in test [5]; 86.4% in test [6] (setting [9]); 80.7% in test [6] (setting [10]). Besides, the Her2 level in test [2] was 91.5% (inactive). In test [6] (H69AR cells + 2 uM doxorubicin), the differential viability (reversal) is -5.74% (inactive). Further, the inhibition in test [7] was -0.78% (inactive); in test [8], -0.5% (inactive).

Consider `C=CCSc1nc2c(c(=O)[nH]c(=O)n2C)n1C(C)C`, for which the viability in test [1] is 85.5%; in test [3], 85.5% (inactive); in test [4], 88.9% (inactive); in test [5], 106% (inactive); in test [6] (setting [9]), 88.2%; in test [6] (setting [10]) it was 106%. Further, the Her2 level in test [2] is 89% (inactive). Also, the differential viability (reversal) in test [6] (H69AR cells + 2 uM doxorubicin) was 17.9% (inactive). Also, the inhibition in test [7] is -2.63% (inactive); in test [8] it was -1.64% (inactive).

Turning to `O=C(CCc1nc2ccccc2s1)OCC(=O)N1CCN(C(=O)c2ccco2)CC1`, the viability in test [1] was 117%; in test [3], 117% (inactive); in test [4] it was 91.1% (inactive); in test [5], 90.5% (inactive); in test [6] (setting [9]) it was 86.8%; in test [6] (setting [10]), 90.5%. Besides, in test [2], the Her2 level is 93.5% (inactive). The differential viability (reversal) in test [6] (H69AR cells + 2 uM doxorubicin) was 3.61% (inactive). Also, the values for the inhibition in test [7] and in test [8] were -5.41% (inactive) and -0.48% (inactive), respectively.

As for `CCCCN(C)Cc1c(C)[nH]c2c(Cl)cccc2c1=O`, the viability was 84.5% in test [1]; 84.5% (inactive) in test [3]; 96% (inactive) in test [4]; 90.6% (inactive) in test [5]; 76.9% in test [6] (setting [9]); 90.6% in test [6] (setting [10]). The Her2 level in test [2] is 87% (inactive). The differential viability (reversal) in test [6] (H69AR cells + 2 uM doxorubicin) is 13.7% (inactive). The inhibition is -4.34% (inactive) in test [7] and -2.06% (inactive) in test [8].

For `CCN(C(=O)COC(=O)c1cc(C)n(-c2ccc(F)cc2)c1C)C1CCS(=O)(=O)C1` (stereo not given), the viability is 85.5% in test [1]; 85.5% (inactive) in test [3]; 103% (inactive) in test [4]; 103% (inactive) in test [5]; 104% in test [6] (setting [9]); 103% in test [6] (setting [10]). For the same molecule, the Her2 level in test [2] is 93.5% (inactive). Further, the differential viability (reversal) in test [6] (H69AR cells + 2 uM doxorubicin) was -0.795% (inactive). The inhibition was -3.47% (inactive) in test [7] and 1.61% (inactive) in test [8].

As a reminder, the viability is a read-out of living cells in per cent, often relative to untreated cells. In general, inhibition refers to the relative decrease from the control value, in per cent.
